# Sampled rows, rich in hits. Any-hit rate of the full collection: about 2%.
# S100A4 MyoIIA = inhibitors of S100A4-myosin IIA peptide binding, primary screen, biochemical, fluorescence polarization, TAMRA-MyoIIA peptide | Protein S100-A4 (Homo sapiens), P26447 | inhibition, % at 10.7 µM | hit rate 0.14% among 360,000;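 active means mean inhibition of at least 70% across replicates, with every replicate also reaching that level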
#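 Test system: S100A4 monomer protein. Medium: HEPES buffer with Ca2+, pH 7.2. Reagent: fluorescent myosin IIA peptide, 5 nM. Compound dosing: single-point compound testing. Timing: 5 min between mix addition and reading. Benchmarks: DMSO neutral and TFP positive wells.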
# CDK5 p35 inh = inhibitors of human CDK5/p35 kinase, primary screen, biochemical, single concentration. inhibition, % at 10 µM. hit rate 0.01% among 330,000. AID 488839, 2010. Recombinant CDK5/p35, ADP-Glo luminescence, 60 min. Cyclin-dependent kinase 5 (Homo sapiens) + Cyclin-dependent kinase 5 activator 1 (Homo …;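 active means highest replicate inhibition of at least 50% and at least 75% of replicates reaching 50%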;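 further: plate controls were DMSO neutral control for no effect and GW8510 at 10 µM for full effect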
# Target sequence (Q00535 whole entry, looked up): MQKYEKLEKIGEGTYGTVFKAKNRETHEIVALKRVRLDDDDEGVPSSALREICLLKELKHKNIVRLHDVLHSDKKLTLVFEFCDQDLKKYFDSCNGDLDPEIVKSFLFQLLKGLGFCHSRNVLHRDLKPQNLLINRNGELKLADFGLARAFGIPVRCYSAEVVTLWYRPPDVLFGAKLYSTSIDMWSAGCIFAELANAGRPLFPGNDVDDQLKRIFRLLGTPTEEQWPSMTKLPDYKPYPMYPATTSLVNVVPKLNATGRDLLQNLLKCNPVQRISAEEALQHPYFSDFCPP
# Target sequence (Q15078 whole entry, looked up): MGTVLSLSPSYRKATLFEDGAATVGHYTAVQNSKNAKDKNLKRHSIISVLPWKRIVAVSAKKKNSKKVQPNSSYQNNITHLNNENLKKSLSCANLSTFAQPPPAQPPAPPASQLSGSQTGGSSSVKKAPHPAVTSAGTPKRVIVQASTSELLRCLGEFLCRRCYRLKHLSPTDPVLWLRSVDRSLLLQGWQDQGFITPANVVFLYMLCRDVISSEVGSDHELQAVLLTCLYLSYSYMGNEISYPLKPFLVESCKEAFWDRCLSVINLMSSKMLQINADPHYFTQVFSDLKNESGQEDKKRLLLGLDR
# CAL PDZ FP-1 = CAL PDZ peptide-binding inhibitors, primary screen, biochemical, fluorescence polarization, Cer-tagged CAL PDZ, HTS | Golgi-associated PDZ and coiled-coil motif-containing protein (Homo sapiens), Q9HD26 | purified CAL PDZ, TMR-peptide fluorescence polarization, 1 h | inhibition, % at 20 µM | hit rate 0.02% among 330,000 | AID 504414, 2011;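 active means highest replicate inhibition of at least 40%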;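 further: plate controls were DMSO neutral control wells for no effect and unlabeled competitor peptide control wells for full effect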
#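 material = purified tagged CAL PDZ domain construct (CerCALP) | compound dosing = 20 µM, one dose | times = 1 h at RT | measured by = fluorescence polarization from S- and P-plane intensities, G-factor corrected | read-out = inhibition from polarization loss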
# dFosB act = activators of delta FosB homodimer, primary screen, biochemical, fluorescence polarization, TAMRA-CDK5 oligo, single point. activation, % at 25 µM. AID 493131, 2011. hit rate 0.99% among 340,000. Protein FosB (Mus musculus), P13346. purified delta FosB; percent of positive-control signal above neutral wells;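 active means mean activation above about 17%, with every replicate also reaching it, limit read from the data, passing the limit was not always enough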
# Statin myotox sup = suppressors of statin myotoxicity in C2C12 myotubes, primary screen, cell-based, single point, plate reader; AID 602340, 2012; C2C12 myotubes + simvastatin, ATP luminescence, 48 h; scaled: DMSO 0, geranylgeraniol control 100; rescue of ATP level, % at 7.49 µM; hit rate 0.78% among 330,000;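 active means mean ATP rescue above about 67%, or every replicate alone reaching that limit, limit read from the data, passing the limit was not always enough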;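 further: myotubes were challenged with 10 µM simvastatin during compound exposure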
# CAL PDZ FP-2 = untagged CAL PDZ binding inhibitors, primary screen, biochemical, fluorescence polarization, HTS; Golgi-associated PDZ and coiled-coil motif-containing protein (Homo sapiens), Q9HD26; purified CAL PDZ, TMR-peptide fluorescence polarization, 1 h; inhibition, % at 24.9 µM; hit rate 0.92% among 300,000; AID 602252, 2012;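 active means mean inhibition of at least 30% with at least half of replicates also reaching 30%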;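 further: 0% = DMSO neutral control and 100% = excess unlabeled competitor peptide PRC23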
# * marks the source's active call; other numbers are inactive results; ? = inconclusive; . = not tested or not shown; + = active, no number.
SMILES,S100A4 MyoIIA,CDK5 p35 inh,CAL PDZ FP-1,dFosB act,Statin myotox sup,CAL PDZ FP-2
Cn1ncc(Cl)c1C(=O)Nc1cccnc1,.,-0.7,0.3,3.0,101.1*,1.6
CCN(CC)CCOC(=O)c1ccc(N/C=C(/C#N)c2nc(-c3cccc(OC)c3)cs2)cc1,9.2,.,.,.,.,.
CCc1ccc2nc(NC(=O)C3CCN(c4ncnc5sc(C)c(C)c45)CC3)sc2c1,-3.9,0.3,-0.3,10.9,0.0,28.4
Cc1cc(NC(=O)CSc2nnc3ccccn23)no1,-3.2,-2.5,-0.7,3.7,.,78.4*
FC(F)(F)c1cccc(Cc2noc(CN3CCSCC3)n2)c1,1.7,-1.2,-2.2,-3.6,.,-0.5
Cc1nc2c(ncn2-c2ccccc2)c(=O)n1NC(=O)CN1CCOCC1,5.5,2.0,-0.2,0.7,.,-2.7
Cn1c(=O)oc2ccccc2c1=O,1.5,0.2,0.4,-4.9,2.6,.
O=C1CCc2cc(S(=O)(=O)N3CCN(c4ccccc4F)CC3)ccc2N1,.,-1.1,-1.9,-8.5,.,1.0
CCCCCCOC(=O)c1ccc(N)cc1,-4.5,1.4,-1.3,-0.6,.,-1.5
COc1ccc(S(=O)(=O)Nc2cc3c4c(oc3c3ccccc23)CC(C)(C)CC4=O)cc1,.,-0.3,-4.2,-7.9,.,-0.9
O=C(O)c1cn(-c2ccc(F)cc2)c2cc(Cl)c(F)cc2c1=O,-2.1,0.4,0.4,4.3,27.1,-4.4
CCOC(=O)c1cnc(SC)nc1Oc1cccc(NS(=O)(=O)c2ccc(C)cc2)c1,.,-1.6,-0.2,-7.1,90.3*,4.2
CCOC(=O)C1(Cc2ccccc2C(F)(F)F)CCN(C2CCC2)CC1,-1.5,-6.2,-0.7,-7.5,.,1.7
C[C@@H]1CCCCO[C@H](CN(C)S(C)(=O)=O)[C@@H](C)CN([C@@H](C)CO)C(=O)c2cc(NS(=O)(=O)c3ccc(F)cc3)ccc2O1,-3.5,.,.,.,102.1*,.
Oc1oc(-c2ccccc2)nc1/C=N/c1ccccn1,-3.4,0.5,0.1,-2.0,-3.9,-3.9
CN1CCN(c2ccc(NC(=O)c3ccc([N+](=O)[O-])o3)cc2Cl)CC1,1.9,-1.8,-1.5,-10.7,93.6*,-3.4
CC(C)Oc1cccc(C(=O)C2CCCN(C(=O)c3noc4c3CCCC4)C2)c1 (stereo not given),-19.0,-0.2,-0.8,-20.8,.,-6.1
N#Cc1nccc2ccc(OCc3ccc(Br)cc3)cc12,16.9,.,.,.,.,.
CCN(C(C)=O)c1cccc2ccccc12,.,-0.2,0.5,-3.0,147.3*,-2.1
CN(C(=O)c1ccccc1)C1(C)CCS(=O)(=O)C1 (stereo not given),.,-1.0,-1.6,0.4,6.5,-2.3
COc1ccccc1C(=O)Nc1ccc2c(c1)OCO2,.,0.8,-2.4,-9.5,113.8*,.
Nc1nnnn1/N=C/c1ccco1,.,-1.6,0.2,-0.2,-3.0,-4.1
O=C(c1cccc(Br)c1)c1nc2ccccc2[nH]c1=O,-2.5,.,.,.,-9.8,.
O=C(CSc1nnc(-c2ccccc2)n1Cc1ccccc1)N1CCOCC1,.,-0.8,.,-3.0,7.9,0.7
CCc1ccc(S(=O)(=O)N/N=C\c2cn(CC(N)=O)c3ccccc23)cc1,-2.4,-1.2,-1.7,-8.7,.,-3.6
SMILES,S100A4 MyoIIA,CDK5 p35 inh,CAL PDZ FP-1,dFosB act,Statin myotox sup,CAL PDZ FP-2
CC1=[N+](C)c2ccc3ccccc3c2C1(C)C,144.9*,0.3,-1.1,-6.8,.,-2.6
Cc1ccc(N2CCN(CCCN3C(=O)C4CCCN4C3=O)CC2)cc1 (stereo not given),-1.1,0.6,0.0,2.2,.,51.7*
CS(=O)(=O)c1nc(S(=O)(=O)c2ccc(Cl)cc2)c(N2CCC(O)CC2)s1,-1.7,-0.4,-1.9,8.9,84.5*,1.2
Cc1cc(C)c(S(=O)(=O)NCC23C=CC(O2)C2C(=O)N(c4ccccc4)C(=O)C23)c(C)c1 (stereo not given),.,2.1,-0.2,0.1,8.7,42.8*
Cc1ccc(C(=O)Oc2ccc3ccc(=O)oc3c2)cc1,-2.5,0.0,-1.6,-2.3,6.5,0.7
COc1cccc(C2(O)CCN(C(=O)C(C)C)CC2)c1,14.8,-0.8,-0.7,-1.5,-39.5,60.5*
Cc1ccc(C(C)C)c(OC/C(O)=C(\C#N)c2nc3ccccc3[nH]2)c1,-3.1,1.0,0.4,0.9,-52.8,63.4*
C[C@@H]1CN([C@H](C)CO)C(=O)Cc2cc(NC(=O)Nc3cccc4ccccc34)ccc2O[C@H]1CN(C)Cc1ccccc1,-19.4,.,.,.,73.2*,.
Cc1cc(C)c(NC(=O)CNC(=O)COC(=O)/C=C/c2cccs2)c(C)c1,83.8*,0.7,0.1,7.0,-6.1,2.2
COc1cc2nc(SCc3ccc(F)cc3)n(Cc3cccs3)c(=N)c2cc1OC,.,1.4,-0.4,-15.5,5.5,-1.6
Cc1cc(OCC(=O)NCCCN2CCCC2=O)c2c(C)cc(=O)oc2c1,2.4,.,-1.8,-8.3,9.9,-1.5
O=C(Nn1c(C2CCC2)nc2ccccc2c1=O)C1CCC1,.,2.2,-0.2,2.9,84.8*,-4.2
CC(=O)c1cc(Cl)ccc1OCC(=O)Nc1cccc(S(=O)(=O)N2CCCC2)c1,-0.6,-0.3,-0.6,-8.4,11.4,50.2*
C[C@@H]1CN([C@H](C)CO)C(=O)Cc2cc(NS(=O)(=O)c3cn(C)cn3)ccc2O[C@H]1CN(C)Cc1ccc(-c2ccccc2)cc1,-13.0,.,.,.,?,.
CCOC(=O)C(=O)/C(=C\N(C)C)c1onc(-c2c(Cl)cccc2Cl)c1C(=O)OC,.,-2.1,0.0,7.9,84.8*,1.8
CC(C)(C)C(=O)NNC(=O)C1CC1(c1ccccc1)c1ccccc1 (stereo not given),-6.5,-0.1,0.7,2.7,1.3,35.0*
CCCC(O)(CCN1CCOCC1)c1ccc(Cl)cc1 (stereo not given),-6.5,0.6,18.8,2.5,15.5,40.8*
COc1ccc(C(C(=O)NC2CCCCC2)N(C(=O)Cc2c[nH]c3ccccc23)c2ccccc2C)cc1OC (stereo not given),5.4,-0.8,-5.7,-14.2,.,-3.1
